Key:
Assay type in all cases: cell-based, human
Phenion®FT skin tissues [1] = experiment: 3D skin comet assay; conditions: for % tail DNA vs SC + APC: three treatments over 48 h in the presence of APC
Phenion®FT skin tissues [2] = experiment: cytotoxicity in the skin comet assay
Summary of the method: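 Full-thickness tissues were cultured at the air–liquid interface (37°C, 5% CO₂). They were treated in triplicate with test compound ± APC in acetone (16 µl/cm²), either three times (48, 24 and 3 h) or once for 3 h. Afterwards, culture medium was kept at 4°C for adenylate kinase release. About 25% of each tissue was snap-frozen, homogenised in cold DPBS, heated (105°C, 5 min) and centrifuged; ATP was measured in the supernatant with a kit. Both measures were expressed relative to solvent control (100%).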

Phenion®FT skin tissues [3] = experiment: DNA adduct formation by TLC 32P-postlabelling assay
EpiDerm™ skin tissues [4] = experiment: reconstructed skin micronucleus
EpiDerm™ skin tissues [5] = experiment: cytotoxicity in the RSMN assay
Summary of the method: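 Skin tissues received test compound topically in 10 µl (16 µl/cm²) acetone, two or three times at 24 h intervals, in triplicate alongside solvent controls. Tissues were washed in DPBS, then DPBS-EDTA, and trypsinised (0.25% trypsin–0.02% EDTA, 15 min, 37°C) into single-cell suspensions. Viable cell count came from AO/DAPI staining with an automated counter, and % BN from AO staining over 500 cells/tissue. Both were expressed relative to solvent control; excessive cytotoxicity was a 55 ± 5 % reduction.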

EpiDerm™ skin tissues [6] = experiment: skin comet assay in EpiDerm skin tissues; conditions: single 3 h treatment, doses ≥2 µg/cm^2, keratinocytes, data not shown

How did the “% tail DNA vs SC + APC” value (Phenion®FT skin tissues [1]; fibroblasts, both experiments, all doses tested) turn out when `CC(=O)Nc1ccc2c(c1)Cc1ccccc1-2` [2-AAF, 2-acetylaminofluorene] was run?
The value was “significant increase in the % tail DNA”.

And the “% tail DNA vs SC + APC” value (Phenion®FT skin tissues [1]; keratinocytes, at 75 µg/cm^2)?
The value was “only statistically significant in one experiment”.

And the “dose that exceeded the % ATP cytotoxicity threshold” value (Phenion®FT skin tissues [2]; three treatments over 48 h with APC)?
The value was 75 µg/cm^2.

And the “increase of adduct levels after multiple exposures over 48 h vs 3 h treatment” value (Phenion®FT skin tissues [3]; multiple exposures over 48 h)?
The value was over 10 fold.

And the “2-AAF-derived DNA adducts” value (Phenion®FT skin tissues [3]; single 3 h treatment, 50 and 150 µg/cm^2)?
Its value is “minimal, but detectable”.

And the “DNA adduct level (RAL), up to” value (Phenion®FT skin tissues [3]; three treatments over 48 h)?
Its value is ~ 10 adducts per 10^8 nucleotides.

What about the “DNA adduct levels in the presence of APC” value (Phenion®FT skin tissues [3]; three-treatment protocol, 150 µg/cm^2, with APC) of the same compound?
The value was “additional, but non-significant increase”.

And the “DNA damage in the RSMN assay (% MN-BN)” value (EpiDerm™ skin tissues [4]; topical, three doses over 72 h, up to 96 µg/cm^2)?
The value was “did not significantly increase DNA damage”.

What about the “MN formation (% MN-BN)” value (EpiDerm™ skin tissues [4]; topical, two times over a 48-h period, doses up to 140 µg/cm^2, vs SC) of the same compound?
The value was “did not result in a significant increase in MN formation”.

`C[C@@]1(CO)[C@H](O)CC[C@@]2(C)[C@H]1CC[C@H]1C[C@@H]3C[C@@]12CC[C@]3(O)CO` [APC, aphidicolin] was tested. Which “DNA damage (% tail DNA) vs SC group alone” value (Phenion®FT skin tissues [1]; APC alone, 5 µg/ml in medium 4 h before end of incubation) did it give?
Its value is “small non-significant increase in DNA damage”.

`ONc1ccc2c(c1)Cc1ccccc1-2` [N-OH-2-AF, N-hydroxy-2-aminofluorene] was tested. Which “cytotoxicity by % VCC” value (EpiDerm™ skin tissues [5]; three treatments over 72 h, highest dose 1.3 µg/cm^2) did it give?
The value was “approached the cytotoxicity threshold for % VCC at the highest dose”.

What about the “potency in the skin comet assay compared with N-OH-2-AAF” value (Phenion®FT skin tissues [1]; single 3 h treatment) of the same compound?
The value was “more potent”.

What about the “near maximal level of DNA damage” value (Phenion®FT skin tissues [1]; single 3 h treatment, 1 µg/cm^2, keratinocytes and fibroblasts) of the same compound?
Its value is 60–80 % tail DNA.

And the “DNA damage (% tail DNA) in the presence of APC” value (Phenion®FT skin tissues [1]; single 3 h treatment, all three doses, both cell types)?
The value was “further amplified and reached near maximal levels”.

What about the “DNA damage (% tail DNA)” value (Phenion®FT skin tissues [1]; single 3 h treatment, doses of 0.25–4 µg/cm^2, keratinocytes and fibroblasts) of the same compound?
Its value is “robust, dose-responsive increase in DNA damage”.

And the “cytotoxicity (% AK, % ATP)” value (Phenion®FT skin tissues [2]; single 3 h treatment in the presence of APC)?
The value was “absence of excessive cytotoxicity”.

And the “level of DNA adducts compared with N-OH-2-AAF at the same dose” value (Phenion®FT skin tissues [3]; single 3 h treatment, 1 µg/cm^2)?
Its value is “not significantly different”.

And the “micronuclei in the RSMN assay (% MN-BN)” value (EpiDerm™ skin tissues [4]; three treatments over 72 h, at the two highest doses 0.85 and 1.3 µg/cm^2, P < 0.01)?
Its value is “significant change in micronuclei”.

What about the “MN formation (% MN-BN)” value (EpiDerm™ skin tissues [4]; two treatments over 48 h, up to 1.3 µg/cm^2) of the same compound?
The value was “did not significantly increase MN formation”.

With `CC(=O)N(O)c1ccc2c(c1)Cc1ccccc1-2` [N-OH-2-AAF, N-hydroxy-2-acetylaminofluorene] as the compound, how does the “dose that exceeded the cytotoxicity threshold by % BN” value (EpiDerm™ skin tissues [5]; two or three treatments over 48 h or 72 h) read?
Its value is 0.8 µg/cm^2.

What about the “DNA damage in the skin comet assay” value (EpiDerm™ skin tissues [6]) of the same compound?
Its value is “highly significant dose-dependent increase in DNA damage”.

What about the “% tail DNA” value (Phenion®FT skin tissues [1]; single 3 h treatment, 4 µg/cm^2, keratinocytes and fibroblasts) of the same compound?
The value was “significantly increased the % tail DNA”.

What about the “DNA damage (% tail DNA) in the presence of APC vs compound alone” value (Phenion®FT skin tissues [1]; single 3 h treatment, 1 and 4 µg/cm^2, both cell types) of the same compound?
The value was “further amplified”.

What about the “DNA damage in the RSMN assay (% MN-BN)” value (EpiDerm™ skin tissues [4]; three treatments over 72 h, doses up to 0.8 µg/cm^2) of the same compound?
Its value is “did not cause a significant increase in DNA damage”.

And the “DNA damage in the RSMN assay (% MN-BN)” value (EpiDerm™ skin tissues [4]; two treatments over 48 h, doses up to 0.8 µg/cm^2)?
Its value is “did not cause a significant increase in DNA damage”.

— PMC8081378 (Mutagenesis, 2019)
